Active and inactive are the calls of the source. The calls are words filed in the database; no cut-off is given here.
Legend:
Mus musculus [1] = test: Neurotoxicity in albino CF-1 mouse assessed as minimum motor impairment at 300 mg/kg, ip after 4 hrs by rotarod test; type: toxicity, organism-based; parameters: dose 300 mg/kg, route intraperitoneal; details: in vivo
In short: (§1)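 Minimal motor impairment assessed in male CF-1 albino mice (18–25 g) at 0.5 and 4 h after i.p. doses of 30, 100 and 300 mg/kg, given in 0.5% methyl cellulose. Minimum dose toxic in half or more of mice recorded.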

[2] = Octanol-phosphate buffer partition coefficient, log P of the compound at 5 mg after 24 hrs by UV spectroscopic analysis; type: physicochemical
In short: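 5 mg compound added to 10 mL octanol plus 10 mL phosphate buffer in a stoppered tube. Mixture shaken mechanically 24 h at room temperature, then left 6 h in a separating funnel to equilibrate.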

Mus musculus [3] = test: Neurotoxicity in albino CF-1 mouse assessed as minimum motor impairment at 300 mg/kg, ip after 0.5 hrs by rotarod test; type: toxicity, organism-based; parameters: dose 300 mg/kg, route intraperitoneal; details: in vivo; in short: as §1
Mus musculus [4] = test: Anticonvulsant activity in albino CF-1 mouse assessed as protection against 6 Hz psychomotor seizure at 100 mg/kg, ip after 0.25 hrs by minimal clonic seizure test; type: functional
In short: (§2)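 Male CF-1 albino mice (18–25 g) given compound i.p., suspended in 0.5% methyl cellulose, 100 mg/kg in screen. Four mice per time point challenged at 0.25, 0.5, 1.0, 2.0 and 4.0 h via corneal electrodes (32 mA, 3 s, 6 Hz). Protection = absence of psychomotor seizure (minimal clonic phase, automatistic behaviours). Scored as animals protected/tested.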

Mus musculus [5] = test: Anticonvulsant activity in albino CF-1 mouse assessed as protection against 6 Hz psychomotor seizure at 100 mg/kg, ip after 0.5 hrs by minimal clonic seizure test; type: functional; in short: as §2
Mus musculus [6] = test: Anticonvulsant activity in albino CF-1 mouse assessed as protection against 6 Hz psychomotor seizure at 100 mg/kg, ip after 4 hrs by minimal clonic seizure test; type: functional, organism-based; parameters: dose 100 mg/kg; in short: as §2
Mus musculus [7] = test: Anticonvulsant activity in albino CF-1 mouse assessed as protection against 6 Hz psychomotor seizure at 100 mg/kg, ip after 1 hr by minimal clonic seizure test; type: functional; in short: as §2
Mus musculus [8] = test: Anticonvulsant activity in albino CF-1 mouse assessed as protection against 6 Hz psychomotor seizure at 100 mg/kg, ip after 2 hrs by minimal clonic seizure test; type: functional; in short: as §2
[9] = Neuroprotective activity in hippocampal slice assessed as protection against kainic acid-induced cell death using propidium iodide staining; type: functional, tissue-based; details: Hippocampus
In short: (§3)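 Qualitative primary screen on organotypic hippocampal slice cultures. Cell death induced by NMDA or kainic acid, with or without test compound. Propidium iodide present in all wells; PI fluorescence intensity taken as proportional to cell death.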

[10] = Neuroprotective activity in hippocampal slice assessed as protection against NMDA-induced cell death using propidium iodide staining; type: functional, tissue-based; details: Hippocampus; in short: as §3

Row | Compound | Activity (Mus musculus [1]) | logP at 24 h [2] | Activity (Mus musculus [3]) | Activity (Mus musculus [4]) | Activity (Mus musculus [5]) | Activity (Mus musculus [6]) | Activity (Mus musculus [7]) | Activity (Mus musculus [8]) | Activity (Mus musculus [5]; route intraperitoneal) [%] | Activity (Mus musculus [7]; route intraperitoneal) [%] | Activity (Mus musculus [8]; route intraperitoneal) [%] | Activity [9] | Activity [10] | Activity (Mus musculus [4]; route intraperitoneal) [%]
1 | S=C(N/N=C/c1ccc(Oc2ccc(Cl)cc2)cc1)Nc1ccc(Br)cc1 | Non-toxic | 6.24 | Non-toxic |  |  |  |  |  |  |  |  |  |  | 
2 | S=C(N/N=C/c1ccc(Oc2ccc(Cl)cc2)cc1)Nc1ccc(Cl)cc1 | Non-toxic | 6.2 | Non-toxic |  |  |  |  |  |  |  |  |  |  | 
3 | O=[N+]([O-])c1ccc(Oc2ccc(/C=N/NC(=S)Nc3ccc(Br)cc3)cc2)cc1 | Non-toxic | 5.68 | Non-toxic |  |  |  |  |  |  |  |  |  |  | 
4 | S=C(N/N=C/c1ccc(Oc2ccc(Br)cc2)cc1)Nc1ccc(Cl)cc1 | Non-toxic | 6.37 | Non-toxic |  |  |  |  |  |  |  |  |  |  | 
5 | Cc1ccc(Oc2ccc(/C=N/NC(=S)Nc3ccc(Br)cc3)cc2)cc1 | Non-toxic | 6.17 | Non-toxic | inactive | Active | inactive | Active | inactive |  |  |  |  |  | 
6 | Fc1ccc(Oc2ccc(/C=N/NC(=S)Nc3ccc(Br)cc3)cc2)cc1 | Non-toxic | 5.82 | Non-toxic | inactive | Active | inactive | Active | Active |  |  |  |  |  | 
7 | O=[N+]([O-])c1ccc(Oc2ccc(/C=N/NC(=S)Nc3ccc(F)cc3)cc2)cc1 | Non-toxic | 4.89 | Non-toxic | inactive |  | inactive | Active | inactive | 50 |  |  |  |  | 
8 | Cc1ccc(Oc2ccc(/C=N/NC(=S)Nc3ccccc3)cc2)cc1 | Non-toxic | 5.39 | Non-toxic |  |  |  |  |  |  |  |  |  |  | 
9 | Cc1ccc(Oc2ccc(/C=N/NC(=S)Nc3ccc(F)cc3)cc2)cc1 | Non-toxic | 5.48 | Non-toxic | Active |  | inactive | inactive | inactive | 50 |  |  |  |  | 
10 | Fc1ccc(NC(=S)N/N=C/c2ccc(Oc3ccc(Br)cc3)cc2)cc1 | Non-toxic | 5.88 | Non-toxic | inactive | Active | inactive | inactive | inactive |  |  |  |  |  | 
11 | Fc1ccc(Oc2ccc(/C=N/NC(=S)Nc3ccc(Cl)cc3)cc2)cc1 | Non-toxic | 5.84 | Non-toxic | Active | Active | Active | inactive | Active |  |  |  |  |  | 
12 | S=C(N/N=C/c1ccc(Oc2ccccc2)cc1)Nc1ccc(Cl)cc1 | Non-toxic | 5.64 | Non-toxic |  |  |  |  |  |  |  |  |  |  | 
13 | S=C(N/N=C/c1ccc(Oc2ccc3ccccc3c2)cc1)Nc1ccccc1 | Non-toxic | 6.07 | Non-toxic |  |  |  |  |  |  |  |  |  |  | 
14 | S=C(N/N=C/c1ccc(Oc2ccc3ccccc3c2)cc1)Nc1ccc(Cl)cc1 | Non-toxic | 6.96 | Non-toxic |  |  |  |  |  |  |  |  |  |  | 
15 | S=C(N/N=C/c1ccc(Oc2ccc3ccccc3c2)cc1)Nc1ccc(Br)cc1 | Non-toxic | 6.93 | Non-toxic |  |  |  |  |  |  |  |  |  |  | 
16 | O=[N+]([O-])c1ccc(Oc2ccc(/C=N/NC(=S)Nc3ccccc3)cc2)cc1 | Non-toxic | 4.95 | Non-toxic |  |  |  |  |  |  |  |  |  |  | 
17 | S=C(N/N=C/c1ccc(Oc2ccc(Cl)cc2)cc1)Nc1ccccc1 | Non-toxic | 5.52 | Non-toxic |  |  |  |  |  |  |  |  |  |  | 

Row | Compound | Activity (Mus musculus [1]) | logP at 24 h [2] | Activity (Mus musculus [3]) | Activity (Mus musculus [4]) | Activity (Mus musculus [5]) | Activity (Mus musculus [6]) | Activity (Mus musculus [7]) | Activity (Mus musculus [8]) | Activity (Mus musculus [5]; route intraperitoneal) [%] | Activity (Mus musculus [7]; route intraperitoneal) [%] | Activity (Mus musculus [8]; route intraperitoneal) [%] | Activity [9] | Activity [10] | Activity (Mus musculus [4]; route intraperitoneal) [%]
18 | Cc1cc(Oc2ccc(/C=N/NC(=S)Nc3ccc(Cl)cc3)cc2)ccc1Cl | Non-toxic | 6.59 | Non-toxic | inactive | Active | inactive |  |  |  | 50 | 50 |  |  | 
19 | Fc1ccc(Oc2ccc(/C=N/NC(=S)Nc3ccccc3)cc2)cc1 | Non-toxic | 5.09 | Non-toxic | inactive | inactive | inactive | Active | inactive |  |  |  |  |  | 
20 | S=C(N/N=C/c1ccc(Oc2ccccc2)cc1)Nc1ccccc1 | Non-toxic | 4.9 | Non-toxic |  |  |  |  |  |  |  |  |  |  | 
21 | S=C(N/N=C/c1ccc(Oc2ccccc2)cc1)Nc1ccc(Br)cc1 | Non-toxic | 6.38 | Non-toxic | inactive | Active | inactive | inactive | inactive |  |  |  | inactive | inactive | 
22 | Cc1cc(Oc2ccc(/C=N/NC(=S)Nc3ccccc3)cc2)ccc1Cl | Non-toxic | 6.03 | Non-toxic | inactive | Active | inactive | inactive | inactive |  |  |  |  |  | 
23 | S=C(N/N=C/c1ccc(Oc2ccc3c(c2)OCO3)cc1)Nc1ccc(Cl)cc1 | Non-toxic | 5.54 | Non-toxic |  |  |  |  |  |  |  |  |  |  | 
24 | O=[N+]([O-])c1ccc(Oc2ccc(/C=N/NC(=S)Nc3ccc(Cl)cc3)cc2)cc1 | Non-toxic | 5.52 | Non-toxic |  |  |  |  |  |  |  |  |  |  | 
25 | S=C(N/N=C/c1ccc(Oc2ccc(Br)cc2)cc1)Nc1ccccc1 | Non-toxic | 5.62 | Non-toxic | inactive | Active | inactive | Active | Active |  |  |  |  |  | 
26 | S=C(N/N=C/c1ccc(Oc2ccc3c(c2)OCO3)cc1)Nc1ccccc1 | Non-toxic | 4.8 | Non-toxic |  |  |  |  |  |  |  |  |  |  | 
27 | Fc1ccc(NC(=S)N/N=C/c2ccc(Oc3ccc(F)cc3)cc2)cc1 | Non-toxic | 5.19 | Non-toxic |  | Active | inactive | inactive | Active |  |  |  |  |  | 50
28 | Fc1ccc(NC(=S)N/N=C/c2ccc(Oc3ccccc3)cc2)cc1 | Non-toxic | 5.09 | Non-toxic | Active | Active | inactive | inactive | inactive |  |  |  |  |  | 
29 | Fc1ccc(NC(=S)N/N=C/c2ccc(Oc3ccc4c(c3)OCO4)cc2)cc1 | Non-toxic | 4.99 | Non-toxic |  |  |  |  |  |  |  |  |  |  | 
30 | Fc1ccc(NC(=S)N/N=C/c2ccc(Oc3ccc4ccccc4c3)cc2)cc1 | Non-toxic | 6.2 | Non-toxic | inactive | inactive | Active | inactive | Active |  |  |  |  |  | 
31 | S=C(N/N=C/c1ccc(Oc2ccc3c(c2)OCO3)cc1)Nc1ccc(Br)cc1 | Non-toxic | 5.52 | Non-toxic |  |  |  |  |  |  |  |  |  |  | 
32 | Cc1cc(Oc2ccc(/C=N/NC(=S)Nc3ccc(F)cc3)cc2)ccc1Cl | Non-toxic | 6.07 | Non-toxic | inactive | Active | inactive | Active | inactive |  |  |  |  |  | 
33 | Cc1ccc(Oc2ccc(/C=N/NC(=S)Nc3ccc(Cl)cc3)cc2)cc1 | Non-toxic | 5.97 | Non-toxic |  |  |  |  |  |  |  |  |  |  | 

Source: ChEMBL document CHEMBL1932946, “Design, synthesis and anticonvulsant evaluation of novel N-(4-substituted phenyl)-2-[4-(substituted) benzylidene]-hydrazinecarbothio amides” (Eur J Med Chem, 2012)
